Source: ChEMBL document CHEMBL4819129, “Design, synthesis and lipid-lowering activities of penipyridone derivatives” (Bioorg Med Chem, 2021)
Active and inactive are the calls of the source. No cut-off for these calls is given here.

Assays:
HepG2 [1] = test: Hypolipidemic activity in human HepG2 cells assessed as inhibition of oleic acid-induced lipid accumulation at 10 uM; format: functional, cell-based
Outline: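 Oleic acid-induced lipid accumulation in HepG2; cells given 100 μM oleic acid with or without compound at 10 μM in DMSO; DMSO-only and OA-only controls, Simvastatin 10 μM positive control. Lipid quantified by oil red O staining. Mean ± SD, n = 4–6, at least three independent experiments.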

HepG2 [2] = test: Cytotoxicity against human HepG2 cells assessed as reduction in cell viability at 100 uM by MTT assay; format: cell-based; details: hepg2, 100 µM
Outline: (§1)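 MTT viability in HepG2 seeded at 1.2 × 10⁴ cells/well, grown 24 h, then given serial dilutions from DMSO stocks (0.22 μm-filtered) in DMEM + 10% FBS, DMSO as control; 48 h at 37 °C. MTT 5 mg/mL in PBS added for 4 h, formazan dissolved in 10% SDS/0.01 N HCl, A490 read; DMSO wells = 100% viable. Mean ± SD, n = 6.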

HepG2 [3] = test: Hypolipidemic activity in human HepG2 cells assessed as inhibition of oleic acid-induced triglyceride accumulation at 10 uM after 24 hrs; format: functional, cell-based
Outline: (§2)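 HepG2 in 12-well plates at 2 × 10⁵ cells/well, 37 °C; after 24 h, co-treated 24 h with 100 μmol/L oleic acid plus compound (DMSO vehicle) or Simvastatin 10 μM. Cells rinsed twice in PBS, lysed on ice 20 min, and triglyceride and total cholesterol contents measured. OA-only cells served as reference. Mean ± SD, n = 4.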

HepG2 [4] = test: Cytotoxicity against human HepG2 cells assessed as reduction in cell viability at 400 uM incubated for 48 hrs by MTT assay; format: cell-based; details: hepg2, 48 h; outline: as §1
HepG2 [5] = test: Hypolipidemic activity against oleic acid-induced lipid accumulation in human HepG2 cell model assessed as decrease in triglycerides level at 10 uM measured after 24 hrs; format: functional; design: scale not given: the % may be the effect or the level left; outline: as §2
HepG2 [6] = test: Hypolipidemic activity against oleic acid-induced lipid accumulation in human HepG2 cell model assessed as decrease in total cholestrol level at 10 uM measured after 24 hrs; format: functional; design: scale not given: the % may be the effect or the level left; outline: as §2
HepG2 [7] = test: Hypolipidemic activity in human HepG2 cells assessed as reduction in OA-induced lipid accumulation incubated for 1 hrs by Oil Red O staining based assay; format: functional, cell-based; details: time 24.0 hrs, in the assay text read “24 hrs” for “1 hrs”
Outline: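 Oil red O: HepG2 fixed in 10% neutral formalin 1 h at room temperature, PBS-washed, stained 1 h with 0.5% oil red O in 60% isopropanol, water-washed and imaged (40×). For quantification, stained lipid droplets (30 min) washed with 70% ethanol and absorbance read at 358 nm.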

HepG2 [8] = test: Hypolipidemic activity against oleic acid-induced lipid accumulation in human HepG2 cell model assessed as decrease in total cholestrol level at 20 uM measured after 24 hrs; format: functional; design: scale not given: the % may be the effect or the level left; outline: as §2
HepG2 [9] = test: Hypolipidemic activity against oleic acid-induced lipid accumulation in human HepG2 cell model assessed as decrease in triglycerides level at 20 uM measured after 24 hrs; format: functional; design: scale not given: the % may be the effect or the level left; outline: as §2
HepG2 [10] = test: Hypolipidemic activity against oleic acid-induced lipid accumulation in human HepG2 cell model assessed as decrease in total cholestrol level at 5 uM measured after 24 hrs; format: functional; design: scale not given: the % may be the effect or the level left; outline: as §2

| Structure (SMILES) | Activity (HepG2 [1]) | also measured |
| --- | --- | --- |
| COCCOc1cc([C@@H](OC(C)=O)c2ccccc2)ncc1C(N)=O | inactive | – |
| CC(=O)O[C@@H](c1ccccc1)c1cc(OCCN2CCCC2)c(C(N)=O)cn1 | Active | – |
| CC(=O)O[C@@H](c1ccccc1)c1cc(=O)c(C(N)=O)cn1CCN(C)C | Active | Activity (HepG2 [2]): Non-Toxic |
| CCOC(=O)COc1cc([C@@H](OC(C)=O)c2ccccc2)ncc1C(N)=O | Active | Activity (HepG2 [3]): Active; Activity (HepG2 [2]): Non-Toxic; Activity (HepG2 [4]): Non-Toxic |
| CCC(C)(C)C(=O)O[C@H]1C[C@@H](C)C=C2C=C[C@H](C)[C@H](CC[C@@H]3C[C@@H](O)CC(=O)O3)[C@H]21 [SIMVASTATIN] | – | Activity (HepG2 [5]): 29.1%; Activity (HepG2 [6]): 12.1% |
| COCCn1cc(C(N)=O)c(=O)cc1[C@@H](OC(C)=O)c1ccccc1 | inactive | – |
| NC(=O)c1cnc(Cc2ccccc2)cc1OCCO | Active | Activity (HepG2 [2]): Non-Toxic |
| CC(=O)O[C@@H](c1ccccc1)c1cc(OCc2cc(C(F)(F)F)cc(C(F)(F)F)c2)c(C(N)=O)cn1 | inactive | – |
| CC(=O)O[C@H](c1ccccc1)c1cc(OCCO)c(C(N)=O)cn1 | inactive | – |
| CC(=O)O[C@@H](c1ccccc1)c1cc(=O)c(C(=O)NC(=O)CC(C)C)cn1CCO | Active | – |
| CC(C)CC(=O)O[C@@H](c1ccccc1)c1cc(=O)c(C(N)=O)cn1CCO | inactive | – |
| CC(=O)O[C@@H](c1ccccc1)c1cc(OCCN(C)C)c(C(N)=O)cn1 | Active | Activity (HepG2 [2]): Non-Toxic |
| CC(C)CC(=O)O[C@@H](c1ccccc1)c1cc(OCCO)c(C(N)=O)cn1 | inactive | – |
| CC(=O)O[C@@H](c1ccccc1)c1cc(OCCO)c(C(=O)N(C)C)cn1 | inactive | – |
| NC(=O)c1cn(CCO)c(-c2ccccc2)cc1=O | Active | Activity (HepG2 [2]): Non-Toxic |
| CC(=O)O[C@@H](c1ccccc1)c1cc(OCCN2CCSCC2)c(C(N)=O)cn1 | Active | Activity (HepG2 [7]): Dose-Dependent Effect; Activity (HepG2 [3]): Active; Activity (HepG2 [8]): 14.8%; Activity (HepG2 [9]): 30.2%; Activity (HepG2 [2]): Non-Toxic; Activity (HepG2 [10]): 12.8%; Activity (HepG2 [4]): Non-Toxic |
| COc1ccc(Cn2cc(C(N)=O)c(=O)cc2[C@@H](OC(C)=O)c2ccccc2)cc1 | inactive | – |
| CC(=O)O[C@@H](c1ccccc1)c1cc(OCCO)c(C(N)=O)cn1 | Active | Activity (HepG2 [3]): Active; Activity (HepG2 [4]): Non-Toxic |
| CC(=O)O[C@@H](c1ccccc1)c1cc(=O)c(C(N)=O)cn1CCN1CCCC1 | Active | – |
| NC(=O)c1cnc([C@@H](O)c2ccccc2)cc1OCCO | inactive | – |
| CC(=O)O[C@@H](c1ccccc1)c1cc(=O)c(C(N)=O)cn1Cc1cc(C(F)(F)F)cc(C(F)(F)F)c1 | inactive | – |
| CC(=O)O[C@@H](c1ccccc1)c1cc(=O)c(C(N)=O)cn1CCN1CCCCC1 | Active | – |
| CC(=O)O[C@@H](c1ccccc1)c1cc(OCc2ccccc2)c(C(N)=O)cn1 | inactive | – |
| CC(=O)O[C@@H](c1ccccc1)c1cc(=O)c(C(N)=O)cn1Cc1ccccc1 | inactive | – |
| CC(=O)O[C@@H](c1ccccc1)c1cc(OCCN2CCOCC2)c(C(N)=O)cn1 | Active | Activity (HepG2 [2]): Non-Toxic |
